According to ChEMBL document CHEMBL1153215, “Investigation of the sequence and length dependence for cell-penetrating prenylated peptides” (Bioorg Med Chem Lett, 2010):
Where a SMILES comes first, the peptide text is derived from it. Bridges are numbered along the chain shown (N, C = ends). Roman numbers before positions name the chains, in order. The star is where a group is joined. Geranylgeranyl = CC(C)=CCC/C(C)=C/CC/C(C)=C/CC/C(C)=C/C*; Acryloyl(2E,3-(2-furyl)) = O=C(/C=C/c1ccco1)*

How the values were obtained:
Format in all cases: ADME, cell-based
HeLa [1] = test: Cellular uptake in human HeLa cells at 0.3 to 3 uM after 1 hr by confocal laser-scanning microscopy
Outline: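 Fluorescein-labelled peptides were incubated with HeLa cells for 1 h, then the cells were washed. Cells were either fixed in 3.7% formaldehyde (1 μM peptide) or imaged live without fixation (3 μM peptide). Hoechst stained the nucleus and wheat germ agglutinin–Alexa Fluor 594 stained the plasma membrane. Internalization was viewed by confocal microscopy.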

HeLa [2] = test: Cellular uptake in human HeLa cells at 0.3 to 3 uM by FACS
Outline: (§1)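 HeLa cells were incubated with 0.3, 1.0 or 3.0 μM fluorescein-linked peptide for 1 h at 37 °C. Cells were then trypsinized and washed to remove surface-bound peptide. Fluorescence of 10,000 cells was read by flow cytometry, in triplicate. Values are geometric mean relative fluorescence ± standard deviation.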

HeLa [3] = test: Cellular uptake in human HeLa cells at […] at 4 degC condition by FACS
Outline: as §1, with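 “with” for “with 0.3,”, “1.0” for “1.0 or 3.0”, “at 4 °C,” for “for 1 h”, “°C, or under ATP-depleting conditions.” for “°C.”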

HeLa [4] = test: Cellular uptake in human HeLa cells at 0.3 to 3 uM at 37 degC condition by FACS; outline: as §1

Measured: Activity

CC(C)=CCC/C(C)=C/CC/C(C)=C/CC/C(C)=C/CSC[C@H](NC(=O)[C@H](CCCNC(=N)N)NC(=O)[C@H](CCCNC(=N)N)NC(=O)/C=C/c1ccco1)C(N)=O
Active: all assays above

CC(C)=CCC/C(C)=C/CC/C(C)=C/CC/C(C)=C/CSC[C@H](NC(=O)[C@H](CCCNC(=N)N)NC(=O)/C=C/c1ccco1)C(N)=O
Active: all assays above

CC(=O)N[C@@H](CCCCNC(=O)/C=C/c1ccco1)C(=O)N[C@@H](C)C(=O)N[C@@H](C)C(=O)N[C@@H](C)C(=O)N[C@@H](CO)C(=O)N[C@@H](CCCNC(=N)N)C(=O)N[C@@H](CCCNC(=N)N)C(=O)N[C@@H](CSC/C=C(\C)CC/C=C(\C)CC/C=C(\C)CCC=C(C)C)C(N)=O (Ac-K(Acryloyl(2E,3-(2-furyl)))AAASRRC(Geranylgeranyl)-NH2)
Active: all assays above

CC(=O)N[C@@H](CCCCNC(=O)/C=C/c1ccco1)C(=O)N[C@@H](C)C(=O)N[C@@H](CO)C(=O)N[C@@H](CCCNC(=N)N)C(=O)N[C@@H](CCCNC(=N)N)C(=O)N[C@@H](CSC/C=C(\C)CC/C=C(\C)CC/C=C(\C)CCC=C(C)C)C(N)=O (Ac-K(Acryloyl(2E,3-(2-furyl)))ASRRC(Geranylgeranyl)-NH2)
Active: all assays above

CC[C@H](C)[C@H](NC(=O)[C@H](CCCCN)NC(=O)[C@@H](NC(=O)[C@H](CC(N)=O)NC(=O)[C@H](CCCNC(=N)N)NC(=O)[C@@H](N)CSSC[C@H](NC(=O)[C@H](CCCNC(=N)N)NC(=O)[C@H](CCCNC(=N)N)NC(=O)[C@H](CO)NC(=O)[C@H](CCCCN)NC(=O)[C@H](CCCCN)NC(=O)/C=C/c1ccco1)C(=O)N[C@H](C(=O)N[C@@H](CC(C)C)C(=O)N[C@@H](CC(C)C)C(=O)O)C(C)C)[C@@H](C)CC)C(=O)N[C@@H](Cc1c[nH]c2ccccc12)C(=O)N[C@@H](Cc1ccccc1)C(=O)N[C@@H](CCC(N)=O)C(=O)N[C@@H](CC(N)=O)C(=O)N[C@@H](CCCNC(=N)N)C(=O)N[C@@H](CCCNC(=N)N)C(=O)N[C@@H](CC(N)=O)C(=O)N[C@@H](CC(C)C)C(=O)N[C@@H](CCCCN)C(=O)N[C@@H](Cc1c[nH]c2ccccc12)C(=O)N[C@@H](CCCCN)C(=O)N[C@@H](CCCCN)C(=O)O (I: H-CRNIKIWFQNRRNLKWKK-OH / II: {Acryloyl(2E,3-(2-furyl))}-KKSRRCVLL-OH; disulfide I:1-II:6)
Active: all assays above
